An excerpt weighted towards active compounds, which were near 12% of everything screened.
CHOP inh: blocks CHOP induction under ER stress; CHO-K1 CHOP-promoter luciferase, tunicamycin-induced, 15-18 h; inhibition, % at 10 µM; 220,000 compounds, 3.8% hits;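 active = compounds that reduced the stress-induced luciferase reporter signal by more than about 70% of percent inhibition, limit read from the data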;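 note: 0% = tunicamycin plus vehicle and 100% = wells without tunicamycin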
PKD1 kinase inh: inhibitors of human PKD1 kinase; PKD1 kinase fluorescence polarization assay; inhibition, % (concentration not given with the values); 200,000 compounds, 0.056% hits; AID 797
Arbovirus anti: blocks arbovirus infection; arbovirus infection cell-based antiviral screen; inhibition, % at 10 µM; 200,000 compounds, 0.37% hits; AID 1251; in the data active = inhibition above about 30%
Lmaj promast: inhibitors of Leishmania major promastigote growth; AID 1063; 200,000 compounds, 9% hits; inhibition, % at 10 µM; Leishmania major promastigotes, resazurin fluorescence viability;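 note: promastigotes grown with compound for 44 hours at 28 °C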
Wee1 stabilizer: inhibitors of human Wee1 degradation. P30291. HeLa Luc-Wee1K328M stability, luciferase luminescence; 100% = proteasome inhibitor MG132 effect. reporter increase, % at 5 µM. 220,000 compounds, 1.2% hits. AID 1321;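 active = activation above the mean of all tested compounds plus 3 SD, set per screening run, cut at about 8.8% in these data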;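 note: cells exposed to compound for 20 h before luminescence read; 0% = DMSO alone and 100% = MG132 at 30 µM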
Rad51 HR inh: Rad51 (human) homologous recombination inhibition | Q06609 | hRad51 DNA strand exchange, fluorescence dequenching | inhibition, % at 10 µM | 200,000 compounds, 0.085% hits | AID 1385;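 active = inhibition above 40% at the single screening dose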;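 note: 0% = DMSO control wells and 100% = blanks with heterologous ssDNA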
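Material: Human Rad51 nucleoprotein filaments preassembled on unlabelled ssDNA | Also added: Labelled 47-mer dsDNA for strand exchange | Dosing: Single dose, 10 µM final compound | Schedule: 30-min compound preincubation and 15-min exchange, both room temperature | Technique: Fluorescence dequenching at 485/520 nm | Measure: Percent inhibition relative to plate controls and blanks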
Active calls of the source: *. Cut-off read from the data, not from the text of the source, unless noted: active = inhibition above about 50%; inactive = the rest.

Results for Clc1c(Cl)c(Cl)c2n[nH]nc2c1Cl ?
CHOP inh: 28; Wee1 stabilizer: 4; Rad51 HR inh: 0

Results for COc1ccc(Cn2c(=O)c3c(nc(NCCO)n3C)n(C)c2=O)cc1 ?
CHOP inh: 22; PKD1 kinase inh: -11; Arbovirus anti: 2; Lmaj promast: -10; Wee1 stabilizer: 2; Rad51 HR inh: 0

How did Cc1ccc(-c2c(C(=O)N(C)Cc3ccccc3)oc(=O)c3ccccc23)cc1 do in these assays?
CHOP inh: 11; PKD1 kinase inh: -13; Arbovirus anti: 14; Lmaj promast: 82*; Wee1 stabilizer: -3; Rad51 HR inh: -2

Results for Cc1cc(N2CCOCC2)n2nc(-c3cccc(F)c3)cc2n1 ?
CHOP inh: -24; PKD1 kinase inh: -7; Arbovirus anti: 4; Lmaj promast: -2; Wee1 stabilizer: -1; Rad51 HR inh: 2

How did Cc1ccc(NC(=O)N(C2CCCCC2)C(C)c2cccnc2)cc1C (stereo unspecified) do in these assays?
CHOP inh: 46; PKD1 kinase inh: -5; Arbovirus anti: 7; Lmaj promast: 83*; Wee1 stabilizer: 3; Rad51 HR inh: -2

How did COc1ccc(NC(=O)Nc2nnc(-c3cccs3)s2)cc1 do in these assays?
CHOP inh: 88*; Wee1 stabilizer: 2; Rad51 HR inh: -7

Results for CCN(CC)C(=O)CSc1nnc(-c2ccccn2)n1Cc1ccccc1 ?
CHOP inh: 10; Wee1 stabilizer: -2; Rad51 HR inh: 18

How did CC(C)CNC(=O)CN(c1cccc(Cl)c1)S(C)(=O)=O do in these assays?
CHOP inh: -5; PKD1 kinase inh: -2; Arbovirus anti: 0; Lmaj promast: -4; Wee1 stabilizer: 0; Rad51 HR inh: -174

Results for N#Cc1cc(N)ccc1-n1cccc1 ?
CHOP inh: -10; Wee1 stabilizer: -1; Rad51 HR inh: 3

Results for COc1cc(/C=C(\C#N)C(=O)NCc2ccccc2)ccc1OCc1ccc(C(=O)O)cc1 ?
CHOP inh: -15; Wee1 stabilizer: 11*

What do the screens show for `Cc1[nH][nH]c(=O)c1C=NCc1ccc(Cl)cc1`?
CHOP inh: 4; PKD1 kinase inh: 12; Arbovirus anti: 5; Lmaj promast: -1; Wee1 stabilizer: 0; Rad51 HR inh: 6

How did CC(=O)Nc1ccccc1N(CC(O)Cn1c2ccccc2c2ccccc21)S(=O)(=O)c1ccc(C)cc1 (stereo unspecified) do in these assays?
CHOP inh: 30; PKD1 kinase inh: 2; Arbovirus anti: -8; Lmaj promast: 64*; Wee1 stabilizer: 4; Rad51 HR inh: -15

What do the screens show for `N#CCCN1CCN(Cc2cc(-c3ccccc3)ccc2O)CC1`?
CHOP inh: 12; PKD1 kinase inh: 5; Arbovirus anti: 13; Lmaj promast: 91*; Wee1 stabilizer: -2; Rad51 HR inh: -8

What do the screens show for `CSc1nsc(/C=C/Nc2ccc(C)c(C)c2)c1C#N`?
CHOP inh: 87*; PKD1 kinase inh: -3; Arbovirus anti: 8; Lmaj promast: 4; Wee1 stabilizer: 3; Rad51 HR inh: -116

Results for CC(=O)Nc1ccc(S(=O)(=O)N2CCC(NC(C)=O)(c3cccc(F)c3)CC2)cc1 ?
CHOP inh: 25; PKD1 kinase inh: 14; Arbovirus anti: 3; Lmaj promast: -4; Wee1 stabilizer: 0; Rad51 HR inh: -2

How did c1ccc2c(c1)ncn2CCn1cnc2ccccc21 do in these assays?
CHOP inh: -8; PKD1 kinase inh: -9; Arbovirus anti: -2; Lmaj promast: -6; Wee1 stabilizer: -1; Rad51 HR inh: -5

What do the screens show for `S=C(NCCCN1CCOCC1)Nc1ccc(Cl)cc1`?
CHOP inh: 14; PKD1 kinase inh: 0; Arbovirus anti: 20; Lmaj promast: 99*; Wee1 stabilizer: -1; Rad51 HR inh: 2

How did CC(C)CNS(=O)(=O)c1ccc(OCC(=O)NCC2CCCO2)c(Cl)c1 (stereo unspecified) do in these assays?
CHOP inh: 15; PKD1 kinase inh: -4; Arbovirus anti: 6; Lmaj promast: -10; Wee1 stabilizer: 1; Rad51 HR inh: 0

How did Cc1cc(NC(=O)C2C3C(=O)N(CC4CCCO4)C(C(=O)NCc4ccccc4)C34C=CC2(C)O4)no1 (stereo unspecified) do in these assays?
CHOP inh: 18; PKD1 kinase inh: -7; Arbovirus anti: 8; Lmaj promast: -6; Wee1 stabilizer: -2; Rad51 HR inh: 4

How did Cc1ccccc1OCC(=O)NCC(=O)N/N=C/c1ccc(Br)o1 do in these assays?
CHOP inh: 2; PKD1 kinase inh: 3; Arbovirus anti: -2; Lmaj promast: -6; Wee1 stabilizer: -2

What do the screens show for `CCOC(=O)c1cnc2ccccc2c1NCCO`?
CHOP inh: 23; PKD1 kinase inh: -13; Arbovirus anti: 3; Lmaj promast: -3; Wee1 stabilizer: 8; Rad51 HR inh: -2

Results for COc1ccc(NC(=O)CN(C)CC(=O)Nc2cccc(S(=O)(=O)N(C)c3ccccc3)c2)cc1 ?
CHOP inh: 52; PKD1 kinase inh: -2; Arbovirus anti: 4; Lmaj promast: 81*; Wee1 stabilizer: -3; Rad51 HR inh: -6

What do the screens show for `Cc1cc(C)cc(N(CCC(=O)Nc2nnc(C)s2)S(=O)(=O)c2ccc(Cl)cc2)c1`?
CHOP inh: 52; PKD1 kinase inh: -5; Arbovirus anti: -8; Lmaj promast: 93*; Wee1 stabilizer: -1

What do the screens show for `Cn1ncc2c(NNC(=O)C3CCCCC3)ncnc21`?
CHOP inh: 16; PKD1 kinase inh: -2; Arbovirus anti: 15; Lmaj promast: -11; Wee1 stabilizer: 2; Rad51 HR inh: 5

Results for CCOC(=O)c1cccc(NC(=S)NCc2ccc(C)cc2)c1 ?
CHOP inh: -1; PKD1 kinase inh: 0; Arbovirus anti: -7; Lmaj promast: 2; Wee1 stabilizer: -1

How did Cc1ccc(-c2cc(-c3ccccc3)c(C#N)c(N)n2)o1 do in these assays?
CHOP inh: 95*; PKD1 kinase inh: 6; Arbovirus anti: -6; Lmaj promast: 15; Wee1 stabilizer: 4; Rad51 HR inh: -14

How did S=C(Nc1ccccc1)N1N=C(c2cccs2)CC1c1cccs1 (stereo unspecified) do in these assays?
CHOP inh: -29; PKD1 kinase inh: 0; Arbovirus anti: 1; Lmaj promast: 74*; Wee1 stabilizer: -3

Results for CCOC(=O)c1c(C)c(C(=O)Nc2ccc3c(c2)OCCO3)c(C)n1C ?
CHOP inh: -4; PKD1 kinase inh: -4; Arbovirus anti: -14; Lmaj promast: -1; Wee1 stabilizer: 9.2*; Rad51 HR inh: -1

Screening data: PubChem BioAssay, several laboratories
